Experimental data: ChEMBL document CHEMBL1148449, “Discovery, modeling, and human pharmacokinetics of N-(2-acetyl-4,6-dimethylphenyl)-3-(3,4-dimethylisoxazol-5-ylsulfamoyl)thiophene-2-carboxamide (TBC3711), a second generation, ETA selective, and orally bioavailable endothelin antagonist” (J Med Chem, 2004)
Where a SMILES comes first, the peptide text is derived from it. [ ]: non-standard residue; d: D form. The star is where a group is joined. Piperazinyl(4-Ph) = c1ccc(N2CCN(*)CC2)cc1; dGly(2-thienyl) = N[C@@H](C(=O)O)c1cccs1

How the values were obtained:
[1] = Compound was evaluated for area under the curve expressed as (h*ug/ml); type: ADME, organism-based; parameters: concentration or dose not given beside the values; settings: rat, in vivo
Procedure, shortened: (§1)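 Rats given 50 mg/kg orally. Plasma was separated at once by centrifugation and stored at -80 °C. Proteins were precipitated with acetonitrile and drug measured by HPLC to give Cmax, AUC and t1/2.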

[2] = target: T1, Endothelin-1 receptor (Homo sapiens, UniProt P25101); assay: Displacement of [125I]ET-1 from Endothelin A receptor
T1 sequence (P25101 whole entry): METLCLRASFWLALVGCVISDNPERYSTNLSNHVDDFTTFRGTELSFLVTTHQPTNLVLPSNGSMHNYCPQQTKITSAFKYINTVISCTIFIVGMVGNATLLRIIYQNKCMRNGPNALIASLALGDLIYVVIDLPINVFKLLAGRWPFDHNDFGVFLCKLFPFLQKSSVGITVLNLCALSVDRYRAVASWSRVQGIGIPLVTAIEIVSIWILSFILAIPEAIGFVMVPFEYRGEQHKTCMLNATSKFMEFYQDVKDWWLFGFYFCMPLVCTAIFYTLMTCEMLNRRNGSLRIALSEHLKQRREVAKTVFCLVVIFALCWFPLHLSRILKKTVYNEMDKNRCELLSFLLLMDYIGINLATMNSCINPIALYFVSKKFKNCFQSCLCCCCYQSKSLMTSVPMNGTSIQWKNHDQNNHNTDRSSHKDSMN

[3] = Cmax in rat plasma after oral dose (50 mg/Kg); type: ADME, organism-based; parameters: dose 50 mg/Kg, route oral; procedure, shortened: as §1
[4] = target: Endothelin-1 receptor (Homo sapiens) (UniProt P25101); assay: Selectivity towards endothelin A receptor in human.
[5] = Half life period was determined; type: ADME, organism-based; settings: rat, in vivo; procedure, shortened: as §1
[6] = target: Endothelin receptor (Rattus norvegicus) (UniProt P26684+P21451); assay: Selectivity for endothelin A receptor over endothelin receptor B; type: protein assay
[7] = target: T2, Endothelin-1 receptor (Rattus norvegicus) (UniProt P26684); assay: Selectivity towards endothelin A receptor in rat.
T2 sequence (whole entry): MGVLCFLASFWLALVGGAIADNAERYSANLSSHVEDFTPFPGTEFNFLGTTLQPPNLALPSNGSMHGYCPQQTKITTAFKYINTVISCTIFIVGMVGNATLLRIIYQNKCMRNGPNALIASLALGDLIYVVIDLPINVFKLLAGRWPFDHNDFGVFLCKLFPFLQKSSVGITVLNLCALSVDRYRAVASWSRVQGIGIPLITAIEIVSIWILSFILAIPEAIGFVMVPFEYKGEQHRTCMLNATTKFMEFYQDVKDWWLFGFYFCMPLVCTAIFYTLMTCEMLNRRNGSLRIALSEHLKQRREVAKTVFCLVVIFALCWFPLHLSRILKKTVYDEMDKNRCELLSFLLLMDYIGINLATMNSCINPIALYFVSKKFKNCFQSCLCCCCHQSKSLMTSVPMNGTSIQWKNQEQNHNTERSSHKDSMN

[8] = Compound was evaluated for oral bioavailability in rats; settings: rat, in vivo
[9] = target: T3, Endothelin-1 receptor (Rattus norvegicus, UniProt P26684); assay: Binding affinity towards Endothelin A receptor
T3 sequence (P26684 whole entry): T2 sequence (whole entry)

[10] = Maximal plasma concentration in rat after oral administration at 50 mg/kg; type: ADME, organism-based; parameters: dose 50 mg/kg, route oral; procedure, shortened: as §1
[11] = Half life period was evaluated in rat; 0.5-1.0; type: ADME, organism-based; settings: in vivo
[12] = tested on: Rattus norvegicus; assay: Compound was evaluated for oral dose to effect 50% inhibition of mean pulmonary arterial pressure (MPAP; type: functional, Artery
Procedure, shortened: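 Acute hypoxia-induced pulmonary hypertension model in rats. Compound given orally; the oral dose giving 50% inhibition of the increase in mean pulmonary arterial pressure is reported.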

Endothelin receptor (Rattus norvegicus), sequence (P21451 whole entry, looked up, one chain of several): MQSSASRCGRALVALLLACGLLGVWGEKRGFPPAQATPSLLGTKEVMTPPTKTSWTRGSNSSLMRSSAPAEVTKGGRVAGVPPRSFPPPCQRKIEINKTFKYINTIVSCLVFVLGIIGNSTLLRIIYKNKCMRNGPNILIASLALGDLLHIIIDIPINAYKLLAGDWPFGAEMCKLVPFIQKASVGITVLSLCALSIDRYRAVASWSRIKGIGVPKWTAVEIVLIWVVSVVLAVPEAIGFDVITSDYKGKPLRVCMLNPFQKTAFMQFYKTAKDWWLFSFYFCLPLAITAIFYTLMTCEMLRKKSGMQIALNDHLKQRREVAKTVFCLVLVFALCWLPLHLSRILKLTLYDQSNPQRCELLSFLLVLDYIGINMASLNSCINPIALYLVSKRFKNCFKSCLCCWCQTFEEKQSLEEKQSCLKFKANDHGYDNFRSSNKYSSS

| SMILES | AUC [1] [µg·h/mL] | IC50 [2] [nM] | Cmax [3] [ng/mL] | Selectivity [4] | half-life [5] [h] | also measured |
| --- | --- | --- | --- | --- | --- | --- |
| Cc1cc(C)c(NC(=O)c2sccc2S(=O)(=O)Nc2onc(C)c2Cl)c(Cl)c1 | 172 | 0.09 | 47500 | 166000 | 2.6 | – |
| Cc1cc(C)c(NC(=O)c2sccc2S(=O)(=O)Nc2onc(C)c2Cl)c(C(=O)N(C)CC(C)(C)C)c1 | – | 0.68 | – | 15900 | – | – |
| Cc1cc(C)c(NC(=O)c2sccc2S(=O)(=O)Nc2onc(C)c2Cl)c(C(=O)C2CCCCC2)c1 | – | 1.37 | – | 13000 | – | – |
| Cc1cc(C)c(N(C)C)c(C)c1NC(=O)c1sccc1S(=O)(=O)Nc1onc(C)c1Cl | – | – | 3200 | – | – | – |
| Cc1cc(C)c(NC(=O)c2sccc2S(=O)(=O)Nc2onc(C)c2Cl)c(C)c1C#N | – | – | 17300 | – | – | – |
| CCCS(=O)(=O)c1cc(C)cc(C)c1NC(=O)c1sccc1S(=O)(=O)Nc1onc(C)c1Cl | 5.9 | 0.06 | 2900 | 6100 | 1.3 | – |
| CC(C)C[C@@H]1NC(=O)[C@@H](C(C)C)NC(=O)[C@@H]2CCCN2C(=O)[C@@H](CC(=O)O)NC(=O)[C@@H](Cc2c[nH]c3ccccc23)NC1=O [BQ-123] (cyclo(L[dW][dD]P[dV])) | – | 22 | – | – | – | Selectivity [6]: 818 |
| Cc1cc(C)c(NC(=O)c2sccc2S(=O)(=O)Nc2onc(C)c2Cl)c(C(=O)C(C)C)c1 | – | 0.11 | 59200 | – | – | Selectivity [7]: 144000 |
| Cc1cc(C)c(NC(=O)c2sccc2S(=O)(=O)Nc2onc(C)c2Cl)c(C)c1 | – | 0.15 | – | 7000 | – | – |
| CCCCc1ccc2c(n1)[C@@H](c1ccc(OC)cc1C[C@H](C)C(=O)O)[C@H](C(=O)O)[C@H]2c1ccc2c(c1)OCO2 | – | – | – | – | – | bioavailability [8]: 40%; Ki [9]: 0.034 nM; Selectivity [6]: 3 |
| Cc1cc(C)c(NC(=O)c2sccc2S(=O)(=O)Nc2onc(C)c2Cl)c(C(=O)C2CC2)c1 | 365 | 0.03 | 53400 | 331000 | 5.4 | – |
| Cc1cc(C)c(NC(=O)c2sccc2S(=O)(=O)Nc2onc(C)c2C)c(C#N)c1C | 667 | 0.08 | 85800 | 328000 | 5.3 | – |
| Cc1cc(-c2ncco2)cc(C)c1NC(=O)c1sccc1S(=O)(=O)Nc1onc(C)c1Cl | – | 1.27 | – | 1900 | – | – |
| Cc1cc(C)c(NC(=O)c2sccc2S(=O)(=O)Nc2onc(C)c2Cl)c(-c2ncco2)c1 | 362 | 0.08 | 66000 | 119000 | 5.3 | – |
| CO/N=C(\C)c1cc(C)cc(C)c1NC(=O)c1sccc1S(=O)(=O)Nc1onc(C)c1Cl | 33.5 | 0.04 | 13800 | 56000 | 1.2 | – |
| Cc1cc(C)c(NC(=O)c2sccc2S(=O)(=O)Nc2onc(C)c2Cl)c(S(C)(=O)=O)c1 | 28.2 | 0.03 | – | 325000 | 1.7 | Cmax [10]: 10300 ng/mL |
| CC(=O)c1c(C)c(C)cc(C)c1NC(=O)c1sccc1S(=O)(=O)Nc1onc(C)c1Cl | 53.8 | 0.02 | 10800 | 1.18e+06 | 1.68 | – |
| Cc1cc(C)c(NS(C)(=O)=O)c(C)c1NC(=O)c1sccc1S(=O)(=O)Nc1onc(C)c1Cl | – | – | 2800 | – | – | – |
| Cc1cc(C)c(NC(=O)c2sccc2S(=O)(=O)Nc2onc(C)c2Cl)c(S(=O)(=O)C(C)C)c1 | – | 0.05 | – | 8800 | – | – |

| SMILES | AUC [1] [µg·h/mL] | IC50 [2] [nM] | Cmax [3] [ng/mL] | Selectivity [4] | half-life [5] [h] | also measured |
| --- | --- | --- | --- | --- | --- | --- |
| Cc1cc(C)c(NC(=O)c2sccc2S(=O)(=O)Nc2onc(C)c2Cl)c(C(=O)N(C)C)c1 | 27.2 | 0.07 | 10900 | 12300 | 1.19 | – |
| C/C(=N\O)c1cc(C)cc(C)c1NC(=O)c1sccc1S(=O)(=O)Nc1onc(C)c1Cl | 39.5 | 0.02 | 6920 | 24500 | 5.2 | – |
| Cc1cc(C)c(NC(=O)c2sccc2S(=O)(=O)Nc2onc(C)c2Cl)c(C)c1CO | – | – | 2400 | – | – | – |
| COc1c(C)cc(C)c(NC(=O)c2sccc2S(=O)(=O)Nc2onc(C)c2Cl)c1C | – | – | 4000 | – | – | – |
| COc1cc(OC)nc(O[C@H](C(=O)O)C(OC)(c2ccccc2)c2ccccc2)n1 | – | – | – | – | – | Ki [9]: 6 nM; Selectivity [6]: 60 |
| CC(=O)c1cc(C)cc(C)c1NC(=O)c1sc(C)cc1S(=O)(=O)Nc1onc(C)c1Cl | 327 | 0.21 | 68900 | 4500 | 2.7 | bioavailability [8]: 49% |
| CCCCN(CCCC)C(=O)CN1C[C@H](c2ccc3c(c2)OCO3)[C@@H](C(=O)O)[C@@H]1c1ccc(OC)cc1 | – | – | – | – | – | bioavailability [8]: 60% |
| Cc1cc(C)c(NC(=O)c2sccc2S(=O)(=O)Nc2onc(C)c2Cl)c(-c2ccccc2)c1 | – | 1.47 | – | 1900 | – | – |
| Cc1cc(C)c(NC(=O)c2sccc2S(=O)(=O)Nc2onc(C)c2Cl)c(C#N)c1C | 373 | 0.05 | 45700 | 608000 | 5.11 | – |
| Cc1cc(C)c(S(N)(=O)=O)c(C)c1NC(=O)c1sccc1S(=O)(=O)Nc1onc(C)c1Cl | – | – | 2900 | – | – | – |
| CC(C)C[C@@H]1NC(=O)[C@@H](c2cccs2)NC(=O)[C@H](CC(=O)[O-])NC(=O)[C@H](CC(=O)N2CCN(c3ccccc3)CC2)NC(=O)[C@@H](CC(=O)[O-])NC(=O)[C@@H](Cc2c[nH]c3ccccc23)NC1=O.[Na+].[Na+] (cyclo(D(Piperazinyl(4-Ph))D[dGly(2-thienyl)]L[dW][dD])) | – | – | – | – | – | Selectivity [6]: 540; half-life [11]: 1 h |
| CC(=O)OCc1c(C)cc(C)c(NC(=O)c2sccc2S(=O)(=O)Nc2onc(C)c2Cl)c1C | – | – | 3800 | – | – | – |
| Cc1cc(C)c(NC(=O)c2sccc2S(=O)(=O)Nc2onc(C)c2Cl)c(C(=O)CS(C)(=O)=O)c1 | 636 | 0.1 | 37300 | 66500 | 12.2 | bioavailability [8]: 16%; ED50 [12]: > 5 mg/kg |
| CCC(=O)c1cc(C)cc(C)c1NC(=O)c1sccc1S(=O)(=O)Nc1onc(C)c1Cl | – | 0.06 | – | 214000 | – | – |
| CCC(=O)c1c(C)c(C)cc(C)c1NC(=O)c1sccc1S(=O)(=O)Nc1onc(C)c1Cl | 24.3 | 0.03 | 13000 | 216000 | 1.47 | – |
| Cc1cc(C)c(OC2CC2)c(C)c1NC(=O)c1sccc1S(=O)(=O)Nc1onc(C)c1Cl | – | – | 6100 | – | – | – |
| Cc1cc(C)c(NC(=O)c2sccc2S(=O)(=O)Nc2onc(C)c2Cl)c(C(=O)c2ccccc2)c1 | 141 | 0.39 | 33400 | 46000 | 3.95 | – |
| Cc1cc(C)c(NC(=O)c2sccc2S(=O)(=O)Nc2onc(C)c2Cl)c(C(=O)O)c1 | – | 2.62 | – | 600 | – | – |
| CCCc1c(O)c(C(C)=O)cc(C(C)=O)c1NC(=O)c1sccc1S(=O)(=O)Nc1onc(C)c1Cl | – | 12.4 | – | – | – | Selectivity [7]: 1000 |
